Data from ChEMBL document CHEMBL1132183 (J Med Chem, 1999).

Columns and labels:
[1] = target: T1, Alpha-1D adrenergic receptor (Rattus norvegicus) (UniProt P23944); experiment: Alpha-1D adrenergic receptor subtype blocking activity (antagonism) against (-)-noradrenaline-induced contraction of rat thoracic aorta.; assay type: functional, tissue-based
T1 sequence (whole entry): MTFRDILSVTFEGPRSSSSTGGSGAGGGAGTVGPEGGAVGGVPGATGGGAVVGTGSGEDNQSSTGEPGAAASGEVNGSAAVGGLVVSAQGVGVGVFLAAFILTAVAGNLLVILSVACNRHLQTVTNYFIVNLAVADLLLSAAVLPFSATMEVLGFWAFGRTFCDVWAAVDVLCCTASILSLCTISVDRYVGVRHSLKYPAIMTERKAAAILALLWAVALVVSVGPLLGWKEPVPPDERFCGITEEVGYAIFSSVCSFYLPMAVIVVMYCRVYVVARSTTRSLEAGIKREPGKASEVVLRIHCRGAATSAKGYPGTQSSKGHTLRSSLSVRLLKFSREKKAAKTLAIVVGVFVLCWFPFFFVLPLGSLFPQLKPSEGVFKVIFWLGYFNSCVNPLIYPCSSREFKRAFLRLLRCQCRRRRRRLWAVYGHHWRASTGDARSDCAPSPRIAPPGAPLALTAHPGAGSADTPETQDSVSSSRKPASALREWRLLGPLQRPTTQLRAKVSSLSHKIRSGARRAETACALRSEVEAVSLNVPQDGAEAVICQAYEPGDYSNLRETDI
Procedure, shortened: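 Helicoidal strips of rat thoracic aorta under 1 g tension, bath with 0.01 μM desipramine and 1 μM (±)-propranolol, equilibrated ≥1 h. Cumulative (–)-noradrenaline curves at 30-min intervals: first two discarded, third as control, fourth after 30-min antagonist exposure. pKb by Arunlakshana–Schild from EC50 dose ratios at 2–3 antagonist concentrations, each tested four times.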

[2] = target: T2, Alpha-1B adrenergic receptor (Homo sapiens, UniProt P35368); experiment: Displacement of [3H]prazosin from human cloned Alpha-1B adrenergic receptor
T2 sequence (P35368 whole entry): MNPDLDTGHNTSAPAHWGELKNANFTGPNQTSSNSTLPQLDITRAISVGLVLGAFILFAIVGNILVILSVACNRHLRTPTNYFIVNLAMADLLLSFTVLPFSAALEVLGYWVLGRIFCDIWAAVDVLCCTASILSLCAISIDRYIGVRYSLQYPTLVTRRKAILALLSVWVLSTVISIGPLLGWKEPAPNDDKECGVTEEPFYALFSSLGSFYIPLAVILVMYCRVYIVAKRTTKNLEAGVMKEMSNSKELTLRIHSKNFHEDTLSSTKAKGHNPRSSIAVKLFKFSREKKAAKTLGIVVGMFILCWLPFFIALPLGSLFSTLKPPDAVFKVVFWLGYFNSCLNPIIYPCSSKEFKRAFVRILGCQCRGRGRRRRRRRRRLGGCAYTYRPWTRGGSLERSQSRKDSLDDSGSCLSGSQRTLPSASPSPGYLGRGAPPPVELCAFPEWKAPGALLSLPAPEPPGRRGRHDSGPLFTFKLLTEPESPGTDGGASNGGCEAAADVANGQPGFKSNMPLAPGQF
Procedure, shortened: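 CHO cells stably transfected with each human α1 subtype; 30 μg membrane protein in 50 mM Tris-HCl pH 7.4 with 0.1–0.4 nM [3H]prazosin, 30 min at 25 °C. Competitors 1 pM–10 μM. Nonspecific binding defined with 10 μM phentolamine. Filtration, scintillation counting. Ki by Cheng–Prusoff; 2–3 experiments in triplicate.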

[3] = target: T3, Alpha-1B adrenergic receptor (Rattus norvegicus) (UniProt P15823); experiment: Antagonism of Alpha-1B adrenergic receptor subtype (-)-phenylephrine-induced contraction of rat spleen; assay type: functional, tissue-based
T3 sequence (whole entry): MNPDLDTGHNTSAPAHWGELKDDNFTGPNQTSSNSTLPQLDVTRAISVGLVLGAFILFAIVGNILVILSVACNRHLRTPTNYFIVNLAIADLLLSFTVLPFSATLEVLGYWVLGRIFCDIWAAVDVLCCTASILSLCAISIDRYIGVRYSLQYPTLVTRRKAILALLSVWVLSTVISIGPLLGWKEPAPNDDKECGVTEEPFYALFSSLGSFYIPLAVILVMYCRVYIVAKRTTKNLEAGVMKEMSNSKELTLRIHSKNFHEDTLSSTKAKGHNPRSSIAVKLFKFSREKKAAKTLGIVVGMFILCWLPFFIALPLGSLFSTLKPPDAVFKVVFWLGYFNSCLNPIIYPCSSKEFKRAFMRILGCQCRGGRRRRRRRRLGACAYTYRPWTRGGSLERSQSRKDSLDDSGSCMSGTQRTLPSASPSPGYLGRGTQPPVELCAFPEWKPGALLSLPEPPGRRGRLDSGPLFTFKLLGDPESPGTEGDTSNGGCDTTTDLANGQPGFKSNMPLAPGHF
Procedure, shortened: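 Rat spleen, isometric cumulative (–)-phenylephrine curves at 30-min intervals; first discarded, second taken as control. Antagonist was equilibrated 30 min before the next curve.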

[4] = target: T3, Alpha-1B adrenergic receptor (Rattus norvegicus); experiment: Eudisimic ratio(ER) is the antilog of the defference between the pKb and pD2 values against alpha-1B-adrenoceptor subtype; assay type: functional
Procedure, shortened: (§1)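 Eudismic ratio is the antilog of the difference between the pKb (functional α1 tissue assays) or pD2 (5-HT1A [35S]GTPγS stimulation) of the eutomer and that of its distomer.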

[5] = target: Serotonin 2 (5-HT2) receptor (Rattus norvegicus, UniProt P30994+P08909+P14842); experiment: Displacement of [3H]ketanserin from rat brain 5-hydroxytryptamine 2 receptor
Procedure, shortened: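 Rat cerebral cortex membranes (male Sprague–Dawley) in Tris-HCl pH 7.4 with 10 μM pargiline and 0.1% ascorbic acid were incubated 20 min at 37 °C with 0.7–1.3 nM [3H]ketanserin (5-HT2A). Nonspecific binding was defined by 2 μM ketanserin. Bound label was counted after filtration, and Ki was derived by Cheng–Prusoff.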

[6] = target: T4, Alpha-1A adrenergic receptor (Rattus norvegicus) (UniProt P43140); experiment: Eudisimic ratio(ER) is the antilog of the defference between the pKb and pD2 values against Alpha-1A adrenergic receptor subtype; procedure, shortened: as §1
T4 sequence (whole entry): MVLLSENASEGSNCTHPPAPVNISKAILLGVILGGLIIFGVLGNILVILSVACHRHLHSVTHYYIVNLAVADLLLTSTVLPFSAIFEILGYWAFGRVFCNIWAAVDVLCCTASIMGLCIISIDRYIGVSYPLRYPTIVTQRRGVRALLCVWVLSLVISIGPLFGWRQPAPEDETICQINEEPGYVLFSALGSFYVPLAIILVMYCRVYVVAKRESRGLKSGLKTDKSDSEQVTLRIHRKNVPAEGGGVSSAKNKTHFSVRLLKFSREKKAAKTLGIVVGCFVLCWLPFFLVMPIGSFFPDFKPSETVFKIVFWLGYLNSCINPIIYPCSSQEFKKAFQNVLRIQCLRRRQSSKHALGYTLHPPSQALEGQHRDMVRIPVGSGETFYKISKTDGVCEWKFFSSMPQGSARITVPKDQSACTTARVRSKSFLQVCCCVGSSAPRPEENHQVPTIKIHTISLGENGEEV

| Compound | pKb [1] | Ki [2] | pKb [3] | ER [4] | Log Ki [5] | ER [6] |
| --- | --- | --- | --- | --- | --- | --- |
| O[C@@H]1[C@H](NC[C@@H]2COc3ccccc3O2)CC[C@H]1Oc1ccccc1 | 7.78 | 93.3 nM | 6.83 | – | – | – |
| O[C@@H]1[C@H](NC[C@H]2COc3ccccc3O2)CC[C@H]1Oc1ccccc1 | 8.17 | – | 7.13 | 49 | < -6 | – |
| O[C@H]1[C@@H](NC[C@H]2COc3ccccc3O2)CC[C@@H]1Oc1ccccc1 | 6.92 | 1820 nM | 5.79 | 11 | < -6 | 3 |
| O[C@H]1[C@@H](NC[C@@H]2COc3ccccc3O2)CC[C@@H]1Oc1ccccc1 | 6.65 | > 1000 nM | 5.44 | – | – | – |
